From ChEMBL document CHEMBL1123775, “C3-methylated 5-hydroxy-2-(dipropylamino)tetralins: conformational and steric parameters of importance for central dopamine receptor activation” (1987) come the findings set out here.

Test [1] deals with Rattus norvegicus. The test is described as follows: Effect of in vivo DOPA accumulation in reserpine-pretreated rats at limbic region, at 5 mg/kg dosage administered subcutaneously. In kind it is functional, Limbic system. Particulars: route subcutaneous.
Test [2] deals with Rattus norvegicus. Put plainly: Effect of in vivo DOPA accumulation in reserpine-pretreated rats at striatum region, at 5 mg/kg dosage administered sc. In kind it is functional. As to conditions: route subcutaneous.
Test [3] relates to Rattus norvegicus. Put plainly: In vivo locomotor activity (accumulated counts/30 min) in reserpine-pretreated rats, after subcutaneous administration of 0.31 umol/kg. In kind it is functional. The method in brief:
(§1)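 Rats pretreated with reserpine 5 mg/kg sc 18 h earlier, then test drug sc immediately before session; photocell motility counts accumulated over 30 min, with gross behaviour observed through mirror. Mean ± SEM, n = 3-4; Student's t test vs saline controls; haloperidol pretreatment 0.5 mg/kg ip 30 min before used to test antagonism.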

Test [4] has as its system Rattus norvegicus. The test is described as follows: In vivo locomotor activity (accumulated counts/30 min) in reserpine-pretreated rats, after subcutaneous administration of 39 uM/Kg. In kind it is functional. The method in brief:
as §1

Test [5] has as its system Rattus norvegicus. The test is described as follows: Effect of in vivo DOPA accumulation in nonpretreated rats at limbic region, at 5 mg/kg dosage administered subcutaneously; I = Inactive. In kind it is functional, organism-based. Also on record: dose 5 mg/kg. Particulars: Limbic system. The method in brief:
(§2)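 Nonpretreated rats given test drug sc 65 min and NSD 1015 (100 mg/kg ip) 30 min before death; saline controls. Limbic and striatal DOPA by HPLC with electrochemical detection.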

Test [6] deals with Rattus norvegicus. Put plainly: Effect on in vivo DOPA accumulation in nonpretreated rats at striatum region at 5 mg/kg dosage administered subcutaneously; I = Inactive. In kind it is functional, organism-based. Further details: dose 5 mg/kg. The method in brief:
as §2

Test [7] relates to Rattus norvegicus. Put plainly: Evaluated for in vivo locomotor activity in nonpretreated rats, measured as accumulated counts/30 min at a dose of 52 umol/kg administered sc. In kind it is functional. The method in brief:
(§3)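 Nonpretreated rats injected sc with test drug 5 min before session; motility by photocell recording, counts accumulated over 30 min. Expressed as percent of saline controls, means ± SEM, n = 3-5; Student's t test vs saline controls.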

The subject of test [8] is Rattus norvegicus. Put plainly: In vivo locomotor activity (accumulated counts/30 min) in reserpine-pretreated rats, after subcutaneous administration of 52 uM/Kg. In kind it is functional. The method in brief:
as §1

The test system of test [9] is Rattus norvegicus. The test is described as follows: Effect of in vivo DOPA accumulation in reserpine-pretreated rats at striatum region, at 5 mg/kg dosage administered subcutaneously. In kind it is functional. As to conditions: sc, route subcutaneous.
Test [10] relates to Rattus norvegicus. Put plainly: Effect of in vivo DOPA accumulation in reserpine-pretreated rats at striatum region, at 5 mg/kg dosage administered sc; I = Inactive. In kind it is functional, organism-based. Further details: dose 5 mg/kg.
In test [11] the test system is Rattus norvegicus. Put plainly: In vivo locomotor activity (accumulated counts/30 min) in reserpine-pretreated rats, after subcutaneous administration of 10 uM/Kg. In kind it is functional. An outline of the steps: as §1
In test [12] the test system is Rattus norvegicus. Put plainly: Effect of in vivo DOPA accumulation in reserpine-pretreated rats at limbic region, at 5 mg/kg dosage administered subcutaneously; I = Inactive. In kind it is functional, organism-based. Also on record: dose 5 mg/kg. As to conditions: Limbic system.
In test [13] the test system is Rattus norvegicus. The test is described as follows: In vivo locomotor activity (accumulated counts/30 min) in reserpine-pretreated rats, after subcutaneous administration of 0.32 uM/Kg. In kind it is functional. The method in brief: as §1
Test [14] relates to Rattus norvegicus. The test is described as follows: Effect on in vivo DOPA accumulation in nonpretreated rats at Limbic region, at 5 mg/kg dosage administered subcutaneously; I = Inactive. In kind it is functional, organism-based. Also on record: dose 5 mg/kg. Particulars: Limbic system. An outline of the steps: as §2
Test [15] concerns Rattus norvegicus. Put plainly: Effect on in vivo DOPA accumulation in nonpretreated rats at striatum region, at 5 mg/kg dosage administered subcutaneously; I = Inactive. In kind it is functional, organism-based. Further details: dose 5 mg/kg. An outline of the steps: as §2
Test [16] deals with Rattus norvegicus. The test is described as follows: In vivo locomotor activity (accumulated counts/30 min) in reserpine-pretreated rats, after subcutaneous administration of 3.2 uM/Kg. In kind it is functional. An outline of the steps:
as §1

The subject of test [17] is Rattus norvegicus. Put plainly: In vivo locomotor activity (accumulated counts/30 min) in nonpretreated rats after subcutaneous administration of 3.2 uM/Kg. In kind it is functional. The method in brief: as §3
For test [18], the system named is Rattus norvegicus. The test is described as follows: In vivo locomotor activity (accumulated counts/30 min) in nonpretreated rats after subcutaneous administration of 0.32 uM/Kg. In kind it is functional. The method in brief:
as §3

Where [19] appears, read: Rattus norvegicus, Limbic system, sc, read-out: ED50.

The source made the active and inactive calls. The rule behind the calls is not given here.

In the case of `CCCN(CCC)[C@H]1CCc2c(O)cccc2C1`, the ED50 in the test with Rattus norvegicus [1] (setting [19]) and with Rattus norvegicus [2] was 0.004 µmol/kg in each case. Besides, the Locomotor activity with Rattus norvegicus [3] was determined as 155.

With `CCCN(CCC)[C@@H]1CCc2c(O)cccc2C1`, the ED50 with Rattus norvegicus [1] (setting [19]) came to 0.41 µmol/kg; in the test on Rattus norvegicus [2], 0.65 µmol/kg. The Locomotor activity with Rattus norvegicus [4] is listed as 43.

As to `CCCN(CCC)[C@@H]1Cc2cccc(O)c2C[C@H]1C` (stereo in doubt; (+)5) [listing 1 of 2 here], the ED50 result with Rattus norvegicus [5] and with Rattus norvegicus [6] was “inactive” in each case.

As to `CCCN(CCC)[C@@H]1Cc2cccc(O)c2C[C@H]1C` (stereo in doubt; (+)5) [listing 2 of 2 here], the ED50 in the test on Rattus norvegicus [1] (dose 5 mg/kg) amounted to 25 µM/kg; with Rattus norvegicus [9] it was 25 µmol/kg. Also, the Locomotor activity in the test on Rattus norvegicus [7] amounted to 84; in the test with Rattus norvegicus [8], 55.

On to `CCCN(CCC)[C@@H]1Cc2cccc(O)c2C[C@@H]1C`, for which the ED50 with Rattus norvegicus [1] (setting [19]) and in the test on Rattus norvegicus [2] was 0.005 µmol/kg in each case. The Locomotor activity in the test on Rattus norvegicus [7] was 70; with Rattus norvegicus [11] it was 12; in the test on Rattus norvegicus [13], 110. For the same compound, the ED50 result with Rattus norvegicus [10], with Rattus norvegicus [12], with Rattus norvegicus [14] and in the test with Rattus norvegicus [15] was “inactive” throughout.

As for `CN1CCc2cccc3c2[C@H]1Cc1ccc(O)c(O)c1-3` [APOMORPHINE], the ED50 is 0.041 µmol/kg in the test with Rattus norvegicus [1] (setting [19]) and 0.044 µmol/kg in the test on Rattus norvegicus [2]. Besides, the Locomotor activity is 366 in the test with Rattus norvegicus [16], 277 in the test on Rattus norvegicus [17] and 52 in the test on Rattus norvegicus [18].

Take `CCCN(CCC)[C@@H]1Cc2cccc(O)c2C[C@H]1C` (stereo in doubt; (-)5): the values for the ED50 in the test with Rattus norvegicus [1] (dose 5 mg/kg) and with Rattus norvegicus [2] were 3.5 µM/kg and 3.1 µmol/kg, respectively. Moreover, the Locomotor activity with Rattus norvegicus [8] stood at 53.
